Test results published in ChEMBL document CHEMBL4266041, “Hydroxybiphenylamide GroEL/ES Inhibitors Are Potent Antibacterials against Planktonic and Biofilm Forms of Staphylococcus aureus” (J Med Chem, 2018).
Activity calls are given as the source filed them. No cut-off for these calls is given here.

Legend:
Enterococcus faecium = assay: Antibacterial activity against Enterococcus faecium ATCC 19434 after 24 hrs by bacterial proliferation assay; format: functional, organism-based; conditions: ATCC 19434, 24 h
[1] = biological target: T1, Thiosulfate sulfurtransferase (Homo sapiens, UniProt Q16762); assay: Inhibition of refolded rhodanese (unknown origin) preincubated with Escherichia coli GroEL/GroES for 60 mins in absence of compound followed by compound addition by spectrometric analysis
T1 sequence (Q16762 whole entry): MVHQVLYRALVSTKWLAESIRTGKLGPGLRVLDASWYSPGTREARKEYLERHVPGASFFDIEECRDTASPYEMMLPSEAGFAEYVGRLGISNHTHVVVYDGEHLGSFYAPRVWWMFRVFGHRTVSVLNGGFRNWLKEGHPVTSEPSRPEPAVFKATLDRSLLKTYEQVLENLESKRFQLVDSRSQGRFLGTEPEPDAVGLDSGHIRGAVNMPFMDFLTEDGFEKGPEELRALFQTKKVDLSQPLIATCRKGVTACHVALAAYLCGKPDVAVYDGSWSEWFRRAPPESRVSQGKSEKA

E. coli GroEL/ES [2] = biological target: T2, E. coli GroEL/ES (Escherichia coli, UniProt P0A6F5); assay: Inhibition of Escherichia coli GroEL expressed in Escherichia coli DH5alpha/Escherichia coli GroES expressed in Escherichia coli BL21 (DE3) assessed as reduction in GroEL/GroES-mediated denatured rhodanese refolding after 45 mins by spectrometric analysis
T2 sequence (P0A6F5 whole entry, looked up): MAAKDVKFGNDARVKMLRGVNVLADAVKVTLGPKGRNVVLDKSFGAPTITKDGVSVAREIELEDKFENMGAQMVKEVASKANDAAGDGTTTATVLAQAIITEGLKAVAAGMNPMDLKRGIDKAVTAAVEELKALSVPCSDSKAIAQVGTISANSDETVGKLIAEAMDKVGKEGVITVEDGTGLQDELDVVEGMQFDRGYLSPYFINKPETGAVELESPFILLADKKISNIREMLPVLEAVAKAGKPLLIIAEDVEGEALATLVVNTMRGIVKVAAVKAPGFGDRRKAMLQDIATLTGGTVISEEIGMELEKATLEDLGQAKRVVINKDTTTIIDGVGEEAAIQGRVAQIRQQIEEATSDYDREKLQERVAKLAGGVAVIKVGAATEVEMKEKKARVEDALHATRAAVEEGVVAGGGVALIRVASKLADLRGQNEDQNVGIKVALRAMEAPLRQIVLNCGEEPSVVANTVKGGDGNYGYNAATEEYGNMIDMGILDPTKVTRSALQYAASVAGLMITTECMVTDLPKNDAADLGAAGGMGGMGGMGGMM
Summary of the method: (§1)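 Uses E. coli GroEL/ES with a denatured MDH or rhodanese reporter. GroEL first forms a binary complex with the denatured reporter. Refolding is started by adding ATP and GroES, then reporter enzyme activity is read. DMSO is the negative control. IC50 values from replicate curves are log-averaged after ROUT outlier screening.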

Staphylococcus aureus [3] = assay: Bactericidal activity against Staphylococcus aureus Rosenbach ATCC 25923 in biofilms preincubated for 24 hrs followed by compound wash out and measured after 24 hrs; format: functional, organism-based
Summary of the method: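 ATCC 25923 preculture (TSB + 0.5% glucose, OD600 0.01) grown stagnant 24 h at 37°C to form biofilm, without compound. Wells washed 3× with PBS, then fresh TSB added with compound (100 µM–46 nM, 3-fold, DMSO) for 24 h at 37°C. Washed again, then recovered in fresh TSB 24 h at 37°C.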

[4] = Therapeutic index, ratio of CC50 for human THLE3 cells to EC50 for methicillin-resistant Staphylococcus aureus ATCC BAA-44; format: toxicity; conditions: read-out: Ratio CC50/EC50
Summary of the method: (§2)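 Ratio of human-cell CC50 to MRSA (ATCC BAA-44) EC50. […] EC50 comes from inhibition of MRSA proliferation in liquid culture. Replicate values were log-transformed, screened for outliers (ROUT, Q 10%), then averaged and back-calculated. Values above 100 µM were entered as 126 µM.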

Staphylococcus aureus [5] = assay: Antibacterial activity against Staphylococcus aureus ATCC 25923 after 6 to 8 hrs by bacterial proliferation assay; format: functional, organism-based
Klebsiella pneumoniae = assay: Antibacterial activity against Klebsiella pneumoniae ATCC 13883 after 6 to 8 hrs by bacterial proliferation assay; format: functional, organism-based
Summary of the method: (§3)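 Bacterial growth inhibition in liquid culture. The highest concentration tested was 100 µM. The mean was back-calculated from the average log value. Values above the top concentration were set 0.1 log unit higher.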

Pseudomonas aeruginosa = assay: Antibacterial activity against Pseudomonas aeruginosa ATCC 10145 after 24 hrs by bacterial proliferation assay; format: functional, organism-based; conditions: ATCC 10145, 24 h; summary of the method: as §3
Staphylococcus aureus [6] = assay: Bactericidal activity against planktonic growth of Staphylococcus aureus Rosenbach ATCC 25923 preincubated for 24 hrs followed by compound wash out and measured after 24 hrs; format: functional, organism-based
Acinetobacter baumannii = assay: Antibacterial activity against Acinetobacter baumannii ATCC 19606 after 24 hrs by bacterial proliferation assay; format: functional, organism-based; conditions: ATCC 19606 = CIP 70.34 = JCM 6841, 24 h; summary of the method: as §3
Staphylococcus aureus [7] = assay: Ratio of EC50 for bactericidal activity against Staphylococcus aureus Rosenbach ATCC 25923 in biofilms to EC50 for planktonic growth of Staphylococcus aureus Rosenbach ATCC 25923; format: functional
E. coli GroEL/ES [8] = biological target: T2, E. coli GroEL/ES; assay: Inhibition of Escherichia coli GroEL expressed in Escherichia coli DH5alpha/Escherichia coli GroES expressed in Escherichia coli BL21 (DE3) assessed as reduction in GroEL/GroES-mediated denatured MDH refolding after 20 to 40 mins by spectrometric analysis; summary of the method: as §1
Staphylococcus aureus [9] = assay: Antibiofilm activity against Staphylococcus aureus Rosenbach ATCC 25923 after 24 hrs by crystal-violet based UV-Vis spectroscopy; format: functional, organism-based; conditions: Rosenbach ATCC 25923, 24 h
Summary of the method: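 ATCC 25923 colony grown overnight in TSB at 37°C with shaking, precultured 1 h in TSB + 0.5% glucose, then diluted to OD600 0.01. Incubated stagnant at 37°C for 24 h with compound (100 µM–46 nM, 3-fold, DMSO), alongside bacteria-free baseline plates. Wells washed, crystal violet stained 15 min, developed in MeOH:AcOH:H2O, A595.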

Staphylococcus aureus [10] = assay: Antibacterial activity against methicillin-resistant Staphylococcus aureus ATCC BAA-44 after 6 to 8 hrs by bacterial proliferation assay; format: functional, organism-based; conditions: Staphylococcus aureus, ATCC BAA-44
[11] = Inhibition of refolded MDH (unknown origin) preincubated with Escherichia coli GroEL/GroES for 45 mins in absence of compound followed by compound addition and measured for 20 to 35 mins by spectrometric analysis
[12] = Cytotoxicity against human THLE3 cells assessed as reduction in cell viability after 48 hrs by Alamar Blue reporter assay; conditions: 48 h
[13] = Therapeutic index, ratio of CC50 for HEK293 cells to EC50 for methicillin-resistant Staphylococcus aureus ATCC BAA-44; format: toxicity; conditions: human, read-out: Ratio CC50/EC50; summary of the method: as §2
HEK293 = assay: Cytotoxicity against HEK293 cells assessed as reduction in cell viability after 48 hrs by Alamar Blue reporter assay; conditions: human, hek293, 48 h
Enterobacter cloacae = assay: Antibacterial activity against Enterobacter cloacae subsp. cloacae ATCC 13047 after 24 hrs by bacterial proliferation assay; format: functional, organism-based; conditions: subsp. cloacae ATCC 13047, 24 h; summary of the method: as §3
HSP60/HSP10 = HSP60/HSP10 (Homo sapiens, UniProt P10809); assay: Inhibition of human N-terminal octa-His-tagged HSP60 expressed in Escherichia coli Rosetta(DE3) pLysS/human HSP10 expressed in Escherichia coli Rosetta(DE3) assessed as reduction in HSP60/HSP10-mediated denatured MDH refolding after 40 to 60 mins by spectrometric analysis
Sequence of HSP60/HSP10 (P10809 whole entry): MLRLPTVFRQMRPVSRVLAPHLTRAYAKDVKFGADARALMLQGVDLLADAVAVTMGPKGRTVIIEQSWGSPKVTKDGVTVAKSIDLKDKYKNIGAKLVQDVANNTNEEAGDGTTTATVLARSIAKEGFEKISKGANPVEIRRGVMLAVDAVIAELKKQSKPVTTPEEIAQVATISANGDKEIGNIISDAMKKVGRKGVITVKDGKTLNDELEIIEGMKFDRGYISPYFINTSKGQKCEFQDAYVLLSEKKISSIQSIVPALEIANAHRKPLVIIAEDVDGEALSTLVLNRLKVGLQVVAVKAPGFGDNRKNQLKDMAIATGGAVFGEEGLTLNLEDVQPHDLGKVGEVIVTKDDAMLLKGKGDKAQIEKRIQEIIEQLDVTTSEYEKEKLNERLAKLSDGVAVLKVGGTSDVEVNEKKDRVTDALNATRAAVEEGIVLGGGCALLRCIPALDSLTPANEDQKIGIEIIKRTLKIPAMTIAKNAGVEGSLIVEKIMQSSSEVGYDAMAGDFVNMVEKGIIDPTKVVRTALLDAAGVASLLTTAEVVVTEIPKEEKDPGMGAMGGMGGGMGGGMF
Sequence of HSP60/HSP10 (P61604 whole entry, further chain): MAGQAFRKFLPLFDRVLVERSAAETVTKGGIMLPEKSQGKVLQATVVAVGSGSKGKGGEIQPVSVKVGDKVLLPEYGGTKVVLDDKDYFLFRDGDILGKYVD
Summary of the method: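 Human HSP60/10 refolding of denatured MDH, run the same way as the GroEL/ES-dMDH assay. A binary complex of chaperonin and denatured MDH is formed, and refolding is started with ATP and HSP10. MDH activity is the read-out. DMSO is the negative control. IC50 values from replicate curves are log-averaged after ROUT outlier screening.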

Staphylococcus aureus [14] = assay: Antibacterial activity against methicillin-resistant Staphylococcus aureus ATCC BAA-44 precultured for 24 hrs passage with compound followed by subculture in presence of compound for 12 days serial passage; format: functional, organism-based
Summary of the method: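 Cells from the first well with OD600 >0.2 were sub-cultured 24 h in a fresh compound dilution series. Serial passage ran for 12 days, with EC50 determined after each passage. Averages are from triplicate analyses.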

| SMILES | EC50 (Enterococcus faecium) [µM] | IC50 [1] [µM] | IC50 (E. coli GroEL/ES [2]) [µM] | EC50 (Staphylococcus aureus [3]) [µM] | EC50 (Staphylococcus aureus [5]) [µM] | EC50 (Klebsiella pneumoniae) [µM] | EC50 (Pseudomonas aeruginosa) [µM] | EC50 (Staphylococcus aureus [6]) [µM] | EC50 (Acinetobacter baumannii) [µM] | Ratio EC50 (Staphylococcus aureus [7]) | IC50 (E. coli GroEL/ES [8]) [µM] | EC50 (Staphylococcus aureus [9]) [µM] | EC50 (Staphylococcus aureus [10]) [µM] | IC50 [11] [µM] | CC50 [12] [µM] | CC50 (HEK293) [µM] | EC50 (Enterobacter cloacae) [µM] | IC50 (HSP60/HSP10) [µM] | other results |
| --- | --- | --- | --- | --- | --- | --- | --- | --- | --- | --- | --- | --- | --- | --- | --- | --- | --- | --- | --- |
| O=C(Nc1ccc(Sc2nc3ccccc3s2)cc1)c1cc(Br)cc(Br)c1O | 0.88 | > 100 | 1.3 | 2.3 | 0.44 | > 100 | > 100 | 0.44 | > 100 | 5 - 15 | 2.7 | 0.54 | 0.52 | 8.4 | 20 | 66 | > 100 |  | selectivity ratio [4]: > 50; selectivity ratio [13]: > 50 |
| O=C(Nc1ccc(Sc2nc3ccccc3s2)c(Cl)c1)c1cccc(Br)c1O | 24 | > 100 | 3.8 | 5.6 | 0.45 | > 100 | > 100 | 0.45 | 2.9 | 5 - 15 | 9.5 | 1 | 0.71 | > 63 | 19 | 64 | > 100 |  |  |
| O=C(Nc1ccc(Sc2nc3ccccc3s2)cc1)c1ccccc1O | 67 | > 100 | 87 | 2 | 0.2 | > 100 | > 100 | 0.2 | > 100 | 5 - 15 | 40 | 0.91 | 0.41 | > 63 | 33 | 74 | > 100 | > 100 |  |
| CN[C@H](CC(C)C)C(=O)N[C@H]1C(=O)N[C@@H](CC(N)=O)C(=O)N[C@H]2C(=O)N[C@H]3C(=O)N[C@H](C(=O)N[C@H](C(=O)O)c4cc(O)cc(O)c4-c4cc3ccc4O)[C@H](O)c3ccc(c(Cl)c3)Oc3cc2cc(c3O[C@@H]2O[C@H](CO)[C@@H](O)[C@H](O)[C@H]2O[C@H]2C[C@](C)(N)[C@H](O)[C@H](C)O2)Oc2ccc(cc2Cl)[C@H]1O [VANCOMYCIN] | 0.6 | > 100 | > 100 | > 100 | 0.67 | > 100 | > 100 | 0.67 | > 100 |  | > 100 | 0.54 | 0.52 | > 63 | > 100 | > 100 | > 100 | > 100 |  |
| O=C(Nc1cccc(Cl)c1)c1cc(Br)ccc1O | > 100 | > 100 | > 100 | 6.9 | 0.46 | > 100 | > 100 | 0.46 | > 100 | 5 - 15 | > 100 | 0.44 | 0.53 | > 63 | 4.1 | 15 | > 100 | > 100 | Activity (Staphylococcus aureus [14]): Active |
| COc1ccccc1C(=O)Nc1ccc(Sc2nc3ccccc3s2)c(Cl)c1 | > 100 | > 100 | > 100 |  | > 100 | > 100 | > 100 |  | > 100 |  | > 100 |  | > 100 | > 63 | > 100 | > 100 | > 100 | > 100 |  |
| O=C(Nc1ccccc1)c1cc(Br)cc(Br)c1O [METABROMSALAN] | > 100 | > 100 | > 100 |  | 1.2 | > 100 | > 100 |  | > 100 |  | 61 |  | 2 | 51 | 25 | 34 | > 100 |  | selectivity ratio [4]: > 50; selectivity ratio [13]: > 50 |
| O=C(Nc1cccc(Cl)c1)c1cc(Br)cc(Br)c1O | 73 | > 100 | 47 |  | 0.66 | 95 | > 100 |  | 46 |  | 24 |  | 1.1 | 27 | 9.2 | 18 | 78 |  | selectivity ratio [4]: > 50; selectivity ratio [13]: > 50 |
| O=C(Nc1ccc(Sc2nc3ccccc3s2)cc1)c1cc(Br)cc(Br)c1 | > 100 | > 100 | > 100 |  | > 100 | > 100 | > 100 |  | > 100 |  | > 100 |  | > 100 | > 63 | > 100 | > 100 | > 100 | > 100 |  |
| COc1c(Br)cccc1C(=O)Nc1ccccc1 | > 100 | > 100 | > 100 |  | > 100 | > 100 | > 100 |  | > 100 |  | > 100 |  | > 100 | > 63 | > 100 | > 100 | > 100 | > 100 |  |
| COc1ccc(Br)cc1C(=O)Nc1ccc(Sc2nc3ccccc3s2)c(Cl)c1 | > 100 | > 100 | > 100 |  | > 100 | > 100 | > 100 |  | > 100 |  | > 100 |  | > 100 | > 63 | > 100 | > 100 | > 100 | > 100 |  |
